NALP1 yeast inh – NALP1 inflammasome inhibitors in reconstituted yeast, colorimetric, S. cerevisiae, triplicate retest. AID 2071, 2009. 280,000 tested, 0.61% active. inhibition, % at 10 µM. S. cerevisiae NALP1/ASC/caspase-1 growth, X-gal OD620, 72 h; in the data active means inhibition mostly above about 24%, no sharp cut-off; inactive means mostly below about 32%
Calb FLC – C. albicans growth inhibition with fluconazole, primary screen, CaCi-2 strain, Alamar Blue fluorescence; C. albicans CaCi-2 + fluconazole, 48 h; growth inhibition, % (test concentration not listed); 300,000 tested, 0.57% active; AID 1979, 2009;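 active means growth inhibition above about 58% in most replicates, limit read from the data, passing the limit was not always enough; inconclusive means exactly half the replicates above a set limit; inactive means most replicates below a set limit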;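 further: all wells also contain fluconazole at 8 µg/ml as a sub-toxic cotreatment; 0% = median of DMSO wells and 100% = median of geldanamycin control wells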
ATG4B inh – ATG4B protease inhibitors, primary screen, biochemical, fluorescence, uHTS; inhibition, % at 8.33 µM; 340,000 tested, 0.51% active; Cysteine protease ATG4B (Homo sapiens), Q9Y4P1; ATG4B cleavage of LC3-PLA2, NBD-HPC fluorescence, 1 h; in the data active means inhibition above about 40%
Target sequence (Q9Y4P1 whole entry, looked up): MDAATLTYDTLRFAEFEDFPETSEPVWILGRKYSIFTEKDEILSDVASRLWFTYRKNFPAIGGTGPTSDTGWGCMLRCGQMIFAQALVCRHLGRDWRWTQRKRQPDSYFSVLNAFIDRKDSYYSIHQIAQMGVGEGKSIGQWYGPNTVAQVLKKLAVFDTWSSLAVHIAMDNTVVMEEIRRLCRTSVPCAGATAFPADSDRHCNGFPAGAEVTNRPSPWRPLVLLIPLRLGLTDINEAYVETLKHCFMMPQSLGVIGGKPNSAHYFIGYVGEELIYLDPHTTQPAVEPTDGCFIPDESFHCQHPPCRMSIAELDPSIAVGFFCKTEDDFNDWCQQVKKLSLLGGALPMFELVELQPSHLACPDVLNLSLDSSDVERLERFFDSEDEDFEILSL
UCH37 DUB inh – inhibitors of human UCH37 deubiquitinase, primary screen, biochemical, Ub-AMC cleavage, fluorescence; 330,000 tested, 0.33% active; inhibition, % (concentration not given with the values); purified proteasome/UCH37; Ubiquitin carboxyl-terminal hydrolase isozyme L5 (Homo sapiens), Q9Y5K5;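 active means mean inhibition over replicate wells above about 20%, limit read from the data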;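 further: 0% = compound-free wells with enzyme and 100% = wells lacking proteasome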
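Material: Human UCH37 enzyme supplied as purified proteasome complex | Schedule: 30 min compound-proteasome preincubation then 25 min substrate reaction, room temperature | Detection: AMC fluorescence from Ub-AMC cleavage, excitation 355 nm, emission 460 nm | Benchmarks: Wells without proteasome as full block, compound-free enzyme plus substrate as uninhibited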
NLRP3 yeast inh – NALP3 inflammasome inhibitors in reconstituted yeast, primary screen, luminescence, uHTS | Yeast reconstituted NLRP3/ASC/caspase-1, beta-gal luminescence, 24 h | 330,000 tested, 0.39% active | inhibition, % at 10 µM;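 active means inhibition of 50% or more; inactive means inhibition below 50%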;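 further: plate controls were induced DMSO wells for no effect and uninduced yeast grown without galactose for full effect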
ALR H2O2 inh – inhibitors of human ALR sulfhydryl oxidase, primary screen, biochemical, H2O2 detection, HRP-luminol luminescence, single point | FAD-linked sulfhydryl oxidase ALR (Homo sapiens), P55789 | purified ALR, DTT oxidation | inhibition, % (concentration not given with the values) | 290,000 tested, 3.8% active | AID 485317, 2010;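 active means mean replicate inhibition above about 79%, with every replicate also reaching it, limit read from the data; inconclusive means only one of the two criteria met; inactive means mean below limit and not every replicate reaching it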
Target sequence (P55789 whole entry, looked up): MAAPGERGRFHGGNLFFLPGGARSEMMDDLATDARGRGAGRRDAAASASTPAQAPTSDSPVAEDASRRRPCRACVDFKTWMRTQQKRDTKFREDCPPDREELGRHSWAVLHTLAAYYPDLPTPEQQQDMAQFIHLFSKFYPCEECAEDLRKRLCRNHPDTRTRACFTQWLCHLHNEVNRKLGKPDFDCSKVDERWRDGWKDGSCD
NALP3 confirm – NALP3 inhibitors retested in yeast, confirmation, luminescence, single concentration. shares compounds with NLRP3 yeast inh. yeast expressing human NALP3. inhibition, % at 10 µM. 1,300 tested, 81% active; in the data active means inhibition above about 48%
Casp1 ASC ctr – CASP1-PYCARD signaling inhibition in yeast, confirmatory test, counterassay for NLRP3 inhibitor program, one-dose; shares compounds with NLRP3 yeast inh; yeast expressing Caspase-1-ASC, luminescence counter screen; inhibition, % at 10 µM; 1,000 tested, 66% active; AID 488784, 2010
NALP3 yeast rt – NALP3 inhibitors in yeast, repeat test, confirmation, luminescence, single concentration, retest | yeast expressing human NALP3, luminescence read-out | AID 488794, 2010 | shares compounds with NLRP3 yeast inh | inhibition, % at 10 µM | 1,000 tested, 53% active
Numbers without * were called inactive; ? = inconclusive; . = no result shown. Rows were chosen to be rich in hits. Some 4.8% of all compounds tested hit in one or more screens of this group. Unless noted, no stated cut-off is given here; in the data, active means inhibition above about 50%; inactive means the rest.

SMILES	NALP1 yeast inh	Calb FLC	ATG4B inh	UCH37 DUB inh	NLRP3 yeast inh	ALR H2O2 inh	NALP3 confirm	Casp1 ASC ctr	NALP3 yeast rt
Nc1ccccc1SC/C=C/CSc1ccccc1N	9	-1	0	-1	52*	99*	57*	45	40
Cc1cc2ccccn2c1C(=O)c1ccccc1F	18	-10	2	-18	51*	.	61*	49	41
CC(C)N(Cc1ccccc1)S(=O)(=O)c1ccc(F)cc1	14	-5	1	6	51*	-25	56*	29	31
O=C(COc1ccc(C(=O)c2ccccc2)cc1)Nc1ncccc1O	13	-10	-7	1	5	-20	.	.	.
Brc1ccc2[nH]ncc2c1	8	9	-3	3	53*	-4	42	60*	43
CC(=O)Nc1ccc(S(=O)(=O)N(C)c2ccc(OCC(=O)Nc3ccccc3C(C)=O)cc2)cc1	.	.	-18	-1	7	.	.	.	.
COc1cc(C=NNC(=S)Nc2cccc(C(=O)O)c2)cc(OC)c1OC	.	.	.	12	.	.	.	.	.
CON=C(Cn1ncc(N2CCCC2)c(Br)c1=O)c1ccc(Cl)cc1	.	.	.	3	.	.	.	.	.
Cc1cccc(NC(=O)CSCC(=O)Nc2ccccc2N2CCCCC2)c1	.	-1	10	-1	24	-9	.	.	.
O=C(NC1CCCCC1)c1ccc([N+](=O)[O-])o1	21	0	-5	3	5	-21	.	.	.
Cc1ccc(-n2ncc3c2CCCC3NC(=O)c2ocnc2C)cc1C (configuration not stated)	0	1	16	2	10	-9	.	.	.
O=C(Oc1cc(=O)oc2c1c(=O)n1c3c(cccc23)CC1)c1ccccc1	-4	-5	-6	-24	64*	1	76*	56*	63*
CC1(C)C[C@H](O)[C@@]23C[C@@H](OC2=O)[C@]2(C)C(=CCC4[C@@]5(C)CC[C@H](O)C(C)(C)C5CC[C@]42C)[C@@H]3C1 (some centres not stated)	.	3	1	2	51*	-7	68*	41	41
CC(C)c1ccc(NC2CCCN(C(=O)c3cccc4nccnc34)C2)cc1 (configuration not stated)	10	1	16	1	4	66	.	.	.
Fc1cccc(/C=N/Nc2nncc3ccccc23)c1	12	2	0	.	57*	4	63*	44	38
CCCCCN=CC1=C(O)CC(c2ccccc2)CC1=O (configuration not stated)	-6	9	-1	0	22	-3	.	.	.
Cc1ccc(NC(=O)c2ccccc2)cc1C	.	.	-14	1	52*	-15	75*	40	42
Cc1[nH]c2c(C)cccc2c1CCNC(=O)C1CCCCC1C(=O)OCC(F)(F)F (configuration not stated)	6	-1	-7	-2	72*	8	-7	.	.
Cn1c2ccccc2c(=O)c2c(=O)n(C3CCCCC3)c(-c3cccs3)nc21	10	42	3	4	58*	1	71*	55*	52*
CC(CCc1ccccc1)=NNC(=O)CCc1ccccc1	.	.	.	3	.	.	.	.	.
Nc1sccc1C(=O)c1ccc(Cl)cc1	4	10	0	2	.	.	.	.	.
O=C(Nc1cccc(F)c1)c1ccc2c(c1)OCO2	-3	-6	0	1	65*	0	65*	68*	62*
N#C/C(=C\c1cccc(O)c1)C(=O)N1CCCCC1	-79	10	-2	1	20	.	.	.	.
CCOC(=O)Cc1csc(NC(=O)c2ccc(Br)s2)n1	39*	7	.	.	67*	1	76*	.	.
COc1ccc(C(=O)NCCC2=CCCCC2)cc1	40	0	8	2	30	-11	.	.	.
SMILES	NALP1 yeast inh	Calb FLC	ATG4B inh	UCH37 DUB inh	NLRP3 yeast inh	ALR H2O2 inh	NALP3 confirm	Casp1 ASC ctr	NALP3 yeast rt
CC(=NNC(=S)NC1CCCCC1)c1ccc(C)o1	.	.	.	4	.	.	.	.	.
CCCC(=O)c1ccc(N2CCCC2)c(F)c1	-121	-37	-5	4	55*	-6	13	.	.
Cc1cc(=O)[nH]c(NN=C/C=C/c2ccccc2)n1	.	.	.	8	.	.	.	.	.
NCCC(=O)N1c2ccccc2Sc2ccc(Cl)cc21	23	-10	2	3	73*	-7	85*	78*	87*
O=C1N/C(=N\N=Cc2ccco2)SC1Cc1ccccc1[N+](=O)[O-] (configuration not stated)	.	.	.	8	.	.	.	.	.
CCNC(=O)CC(C)=NNC(=O)C(=O)Nc1ccc(CC)cc1	.	.	.	5	.	.	.	.	.
COc1ccc(CNC(=O)CC(C)=NNC(=O)c2ccc(OC)cc2OC)cc1	.	.	.	5	.	.	.	.	.
O=C(O)COc1ccccc1C=NNC(=O)CN1CCN(Cc2ccccc2Cl)CC1	.	.	.	2	.	.	.	.	.
Fc1cnc(N2CCOCC2)nc1N1CCOCC1	12	0	0	-1	18	-16	.	.	.
Cc1cc2nc(N3C(=O)CNC3=S)sc2cc1C	5	56	3	.	69*	-2	82*	.	.
Cc1cc(C(F)(F)F)n2[nH]c(=O)c(N=Nc3ccccc3)c2n1	-19	26	12	18	6	10	.	.	.
Cc1onc(-c2ccccc2Cl)c1C(=O)N1C=CC(C(F)(F)F)=NCC1	58*	2	0	.	50*	-1	66*	45	53*
O=C(COc1cccc(Br)c1)NN=CC(=O)c1ccccc1	.	.	.	1	.	.	.	.	.
Cn1c(C(=O)N2CCCc3ccccc32)cc2sccc21	-2	2	13	2	51*	1	64*	40	35
O=C(NN=Cc1ccc(OC(=O)c2cccs2)cc1)c1cccc(F)c1	.	.	.	0	.	.	.	.	.
Cc1cccc(C=NNC(=O)c2cc3c(s2)-c2ccccc2CC3)c1	.	.	.	-107	.	.	.	.	.
N#Cc1ccc(C(=O)OCCCc2cc3ccccc3c(=O)o2)cc1	.	.	-8	3	66*	-3	61*	61*	63*
CCCCCC(=O)N1CCN(CCN=CC2=C(O)CC(c3ccco3)CC2=O)CC1 (configuration not stated)	-15	-3	-11	1	53*	-3	54*	43	52*
CCOC(=O)CCSc1nc2c(c(C(F)(F)F)c1C#N)CCC2	13	11	3	-5	60*	.	47*	64*	59*
COc1cccc(C(=NO)C2CC2c2ccc(Cl)cc2)c1 (configuration not stated)	.	.	.	4	.	.	.	.	.
